Test results reported in paper PMC4122542 (Journal of medicinal chemistry, 2008).

Assays:
[1] = normal mice; cited from earlier work
RG2TK+ cells = test: In vitro cell uptake of radiolabeled nucleosides in HSV1-tk expressing cells; format: cell-based, Rat; conditions: 2 h incubation, % of total radioactivity per 10^6 cells
RG2 cells [2] = test: MTT cytotoxicity assay in wild-type cells; format: cell-based, Rat
Method in brief: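 Non-transduced rat glioma RG2 cells were grown in DMEM with 10% FBS and 1% penicillin/streptomycin at 37 °C under 5% CO2, then seeded at 1.5 × 10^3 cells/well and incubated overnight. Test compound was applied at 0.001–1000 μmol/L in quadruplicate for 72 h at 37 °C. MTT (1 mg/mL) was added for 3 h, and formazan was dissolved in DMSO. A490 (650 nm reference) was blank-subtracted and growth expressed as % of untreated control.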

RG2 cells [3] = test: In vitro cell uptake of radiolabeled nucleosides in non-transduced control cells; format: cell-based, Rat; conditions: 2 h incubation, % of total radioactivity per 10^6 cells, wild-type RG2 cells
[4] = cited from earlier work

Question: For `O=c1[nH]c(=O)n([C@@H]2O[C@H](CO)[C@@H](O)[C@H]2F)cc1/C=C/[123I]` [[^123I]IVFRU], which Brain uptake [1] is on record?
Answer: Its Brain uptake is “very low brain uptake”.

Question: With `O=c1[nH]c(=O)n([C@H]2C[C@H](O)[C@@H](CO)O2)cc1CCC[18F]` [[^18F]FPrDU] as the compound, how does the “% Uptake per 10^6 Cells, RG2TK+” value (RG2TK+ cells) read?
Answer: Its value is 8.4 % per 10^6 cells.

Question: Which “Cytotoxicity to RG2 cells (in words)” value (RG2 cells [2]) does the source give for `Nc1nc(O)c2ncn(COC(CO)CO)c2n1` [GCV, ganciclovir] here?
Answer: The value was “not active against RG2 cells”.

Question: Which “% Uptake per 10^6 Cells, RG2” value (RG2 cells [3]) does the source give for `O=c1[nH]c(=O)n([C@@H]2O[C@H](CO)[C@@H](O)[C@@H]2F)cc1[125I]` [[^125I]FIAU, 2′-fluoro-2′-deoxy-5-[^125I]iodo-1-β-D-arabinofuranosyluracil] here?
Answer: The value was 3.44 % per 10^6 cells.

Question: And the “% Uptake per 10^6 Cells, RG2TK+” value (RG2TK+ cells)?
Answer: The value was 29.4 % per 10^6 cells.

Question: With `O=c1[nH]c(=O)n([C@@H]2O[C@H](CO)[C@@H](O)[C@@H]2F)cc1CCCC[18F]` [[^18F]FFBuAU] as the compound, how does the “% Uptake per 10^6 Cells, RG2” value (RG2 cells [3]) read?
Answer: Its value is 0.66 % per 10^6 cells.

Question: For `O=c1[nH]c(=O)n([C@@H]2O[C@H](CO)[C@@H](O)[C@@H]2F)cc1/C=C/[123I]` [[^123I]IVFAU], which Brain uptake [1] is on record?
Answer: Its Brain uptake is “very low brain uptake”.

Question: Which “Diffusion across the intact BBB” value [4] does the source give for `O=c1[nH]c(=O)n([C@@H]2O[C@H](CO)[C@@H](O)[C@@H]2F)cc1I` [FIAU] here?
Answer: The value was “does not diffuse across the intact BBB”.

Question: What about the “Cytotoxicity to RG2 cells (in words)” value (RG2 cells [2]) of the same compound?
Answer: Its value is “moderately toxic to RG2 cells”.

Question: Which “% Uptake per 10^6 Cells, RG2” value (RG2 cells [3]) does the source give for `O=c1[nH]c(=O)n([C@H]2C[C@H](O)[C@@H](CO)O2)cc1CCCCC[18F]` [[^18F]FPeDU] here?
Answer: Its value is 0.23 % per 10^6 cells.
